Measured values as given in ChEMBL document CHEMBL1147345, “Appenolides A-C: three new antifungal furanones from the coprophilous fungus Podospora appendiculata” (1993).
Activity calls are given as the source filed them. The calls are words filed in the database; no cut-off is given here.

Tests used:
Assay type in all cases: functional
Sordaria fimicola = assay: Antifungal activity against Sordaria fimicola NRRL 6459 assessed as reduction in radial growth rate at 150 ug/disk by centerpoint inoculation disk assay; set-up: scale not given: the % may be the effect or the level left
Candida albicans = assay: Antifungal activity against Candida albicans ATCC 14053 at 150 ug/disk by standard disk assay; conditions: read-out: IZ
How it was run: (§1)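 Standard disc assay with 150 µg of compound loaded per disc. Activity is read as the zone of inhibition around the disc, in mm.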

Bacillus subtilis = assay: Antibacterial activity against Bacillus subtilis ATCC 6051 at 150 ug/disk by standard disk assay; conditions: for zone of inhibition at 150 µg/disc: read-out: IZ; how it was run: as §1
Ascobolus stercorarius = assay: Antifungal activity against Ascobolus furfuraceus NRRL 6460 assessed as reduction in radial growth rate at 50 ug/disk by centerpoint inoculation disk assay; set-up: scale not given: the % may be the effect or the level left

Row | SMILES | Activity (Sordaria fimicola) | zone of inhibition at 150 µg/disc (Candida albicans) [mm] | Activity (Bacillus subtilis) | Activity (Ascobolus stercorarius) | zone of inhibition at 150 µg/disc (Bacillus subtilis) [mm]
1 | CC(=O)CCCCC/C=C/C1=C(C)C(=O)OC1 [APPENOLIDE A] | 54% | 12 | inactive | 26% | 
2 | CC1=C(/C=C/CCCCCC(C)O)COC1=O (configuration not stated) [APPENOLIDE B] | Active | 12 |  | Active | 8
3 | CCC(O)CCCC/C=C/C1=C(C)C(=O)OC1 (configuration not stated) [APPENOLIDE C] | Active | 12 |  | Active | 8
